Test results published in PubChem BioAssay.
Activity calls are given as the source filed them.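 Rule for the calls, unless noted: active = potentiation averaged over duplicate wells exceeding buffer-only control mean by more than 3 SD; inactive = the rest.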

Tested on: not listed separately
Assay: nonspecific flux increase, KCNQ1-free cells – parental CHO cells, counter-screen for KCNQ1 potentiator project (AID 493006;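 active = duplicate-averaged activation above buffer control mean plus 5 SD of those controls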;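 for activation: fluorescence ratio of max minus min over baseline after K+ and Tl+ depolarization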)
Conditions: parental CHO-K1 cells, FluxOR thallium flux, at 10 µM; active compounds read high
Method in brief: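 Material: parental CHO-K1 cells, FluxOR dye-loaded; Also added: Potassium/thallium depolarization pulse; Schedule: overnight 37 °C plating, 90 min dye, 20 min dark compound; Signal: kinetic FluxOR fluorescence, 10 s baseline, 110 s after stimulus.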
For `COC(=O)c1ccc(CNC(=O)c2ccc(COc3ccccc3)cc2)cc1`, the outcome was “inactive”.
With `CCN(CC)c1ccc(Nc2cc3n(c(=O)n2)CCc2cc(OC)c(OC)cc2-3)cc1` the outcome was “inactive”.
With `O=C1N(Cc2ccc(F)cc2)CCN1c1ccc(F)cc1` the activation was 149% (active).
For `CO/N=C/CC(=O)Nc1ccc(F)cc1F`, the outcome was “inactive”.
In the case of `CC1Cc2ccccc2N1C(=S)NC(=O)c1cccc(Br)c1` (stereo not given), the activation is reported as 726% (active).
With `COc1ccc(OCC(=O)NC(=S)Nc2ccc(N3CCOCC3)c(Cl)c2)cc1` the activation was 142% (active).
In the case of `CC(C(=O)O)n1c2ccccc2c2cn[nH]c(=O)c21` (stereo not given), the outcome is reported as “inactive”.
With `CCCN1C(=O)/C(=C/c2ccc(C)s2)NC1=S` the activation was 395% (active).
In the case of `Cc1onc(-c2ccccc2Cl)c1C(=O)Nc1ccccc1O`, the outcome is reported as “inactive”.
With `Cc1sc2ncnc(SCC(=O)NC(=O)c3cccn3C)c2c1C` the activation was 170% (active).
For `COc1ccc(C(=O)NC(=S)N(Cc2ccccc2)Cc2ccccc2)cc1`, the activation was 385% (active).
In the case of `FC(F)(F)c1cc(N2CCNCC2)c2ccccc2n1`, the outcome is reported as “inactive”.
In the case of `CNc1ccccc1C(=O)OC(C)C(=O)Nc1ccc(Cl)cn1` (stereo not given), the outcome is reported as “inactive”.
In the case of `COC(=O)c1cccc(NC(=O)CSc2nncn2-c2ccccn2)c1`, the outcome is reported as “inactive”.
With `Cc1cc(C(=O)N/N=C/c2cccs2)no1` the outcome was “inactive”.
For `COc1cc(/C=N/Nc2snc(SC)c2C#N)ccc1O`, the outcome was “inactive”.
With `CCOC(=O)C(=Cc1cc(=O)c(OC)co1)C(=O)OCC` the outcome was “inactive”.
In the case of `O=C(NC(=S)Nc1ccc(C(F)(F)F)cc1)c1csnn1`, the activation is reported as 590% (active).
For `N#CC(c1ccc(Cl)cc1)c1ccc2c(C(F)(F)F)cc(C(F)(F)F)nc2n1` (stereo not given), the activation was 296% (active).
In the case of `CNC(=S)Nc1sc2c(c1C(=O)OC)CCC2`, the activation is reported as 252% (active).
For `CC(NC(=S)NC(=O)c1ccccc1Br)c1ccccc1` (stereo not given), the outcome was “inactive”.
In the case of `Cc1cccc(-c2n[nH]c(=S)n2/N=C/c2cccs2)c1`, the activation is reported as 138% (active).
For `COC(=O)C1C(c2ccc(OC)c(OC)c2)NC(c2ccc(OC)c(OC)c2)C(C(=O)OC)S1(=O)=O` (stereo not given), the outcome was “inactive”.
In the case of `CCCSC(=S)c1c(C)[nH]n(-c2ccccc2)c1=O`, the activation is reported as 352% (active).
For `O=C(Cn1c(C(F)(F)F)nc2ccccc21)N=Nc1c(O)[nH]c2ccc(Br)cc12`, the outcome was “inactive”.
In the case of `CCCn1c(=S)[nH]c2ccc(C(F)(F)F)cc21`, the activation is reported as 158% (active).
For `COc1ccc(CCN(C)C(=O)CSc2nnc(-c3ccco3)o2)cc1OC`, the outcome was “inactive”.
For `C=CCN(c1ccccc1)S(=O)(=O)c1cccc(C(=O)Nc2cccc(C)n2)c1`, the activation was 290% (active).
With `Cc1ccc(C)c(S(=O)(=O)NCC(=O)N2CCCC2)c1` the outcome was “inactive”.
For `COc1ccccc1C(=O)NNC(=O)C(=O)NC(C)(C)C`, the activation was 185% (active).
With `S=c1nc(C2CCCCC2)[nH]c2ccccc12` the activation was 138% (active).
For `NC(=O)COC(=O)c1ccccc1Nc1ccc(SC(F)F)cc1`, the outcome was “inactive”.
In the case of `CC1(c2ccccc2)CC(C)(C)N2C(=O)/C(=C3\SC(=S)NC3=O)c3cccc1c32` (stereo not given), the activation is reported as 684% (active).
With `N#C/C(=C\c1ccc(-c2ccccc2Cl)o1)C(=O)Nc1nc2ccccc2s1` the outcome was “inactive”.
With `CC(C)CC(=O)NC(=S)Nc1nc(-c2ccccc2)cs1` the activation was 284% (active).
For `O=C(COC(=O)C12CC3CC(CC(C3)C1)C2)NCCCc1ccccc1`, the outcome was “inactive”.
For `C=CCN(CC=C)C(=S)NC(=O)c1ccc(OC)cc1`, the activation was 187% (active).
In the case of `O=C(COc1ncnc2ccc(Br)cc12)Nc1ccc(N2CCOCC2)cc1`, the outcome is reported as “inactive”.
With `CCc1ccc(CNC(=O)CCn2nc(C)c3c(C)n(-c4ccccc4)nc3c2=O)cc1` the outcome was “inactive”.
With `CCCCn1c(N)c(C(=S)NC(=O)CC(C)(C)C)c(=O)n(C)c1=O` the activation was 140% (active).

Molecular target: Potassium voltage-gated channel subfamily KQT member 1 (Homo sapiens) (UniProt P51787)
Sequence (P51787 whole entry, looked up): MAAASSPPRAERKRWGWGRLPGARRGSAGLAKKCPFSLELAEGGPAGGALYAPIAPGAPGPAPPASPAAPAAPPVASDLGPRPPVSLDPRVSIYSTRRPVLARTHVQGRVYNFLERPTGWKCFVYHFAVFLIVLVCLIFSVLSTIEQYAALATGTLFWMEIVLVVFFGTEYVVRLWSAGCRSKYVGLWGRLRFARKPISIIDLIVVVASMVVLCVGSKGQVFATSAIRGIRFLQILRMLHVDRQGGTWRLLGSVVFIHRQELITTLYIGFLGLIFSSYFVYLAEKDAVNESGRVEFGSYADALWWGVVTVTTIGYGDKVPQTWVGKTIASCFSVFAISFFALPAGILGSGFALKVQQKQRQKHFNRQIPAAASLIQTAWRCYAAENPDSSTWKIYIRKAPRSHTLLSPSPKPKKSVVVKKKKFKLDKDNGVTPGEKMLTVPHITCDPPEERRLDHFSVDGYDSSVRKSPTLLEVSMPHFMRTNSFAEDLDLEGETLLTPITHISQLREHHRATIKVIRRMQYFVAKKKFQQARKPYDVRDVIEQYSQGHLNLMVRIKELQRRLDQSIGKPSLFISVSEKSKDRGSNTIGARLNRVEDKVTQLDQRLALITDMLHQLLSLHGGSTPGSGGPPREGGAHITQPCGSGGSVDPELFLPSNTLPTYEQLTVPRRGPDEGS
Assay: enhancement of KCNQ1 channel thallium flux – FluxOR thallium flux, CHO cells, duplicates, confirmation (AID 493007);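 for outcome: cells depolarized by a potassium plus thallium sulfate stimulus after compound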
Conditions: KCNQ1 cell line, FluxOR thallium flux fluorescence, at 10 µM; active compounds read high, % of reference activator effect, buffer zero
Method in brief: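 System: KCNQ1-expressing CHO cell line; technique: kinetic thallium influx fluorescence with FluxOR dye, 10 s baseline, 110 s post-stimulus; timing: dye 90 min then compound 20 min, both at room temperature; controls: buffer-only wells as 0% and R-L3 activator as 100%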
With `COC(=O)c1ccc(CNC(=O)c2ccc(COc3ccccc3)cc2)cc1` the outcome was “inactive”.
In the case of `CCN(CC)c1ccc(Nc2cc3n(c(=O)n2)CCc2cc(OC)c(OC)cc2-3)cc1`, the outcome is reported as “inactive”.
In the case of `O=C1N(Cc2ccc(F)cc2)CCN1c1ccc(F)cc1`, the potentiation is reported as 22% (active).
In the case of `CO/N=C/CC(=O)Nc1ccc(F)cc1F`, the outcome is reported as “inactive”.
For `CC1Cc2ccccc2N1C(=S)NC(=O)c1cccc(Br)c1` (stereo not given), the potentiation was 224% (active).
For `COc1ccc(OCC(=O)NC(=S)Nc2ccc(N3CCOCC3)c(Cl)c2)cc1`, the potentiation was 33.5% (active).
With `CC(C(=O)O)n1c2ccccc2c2cn[nH]c(=O)c21` (stereo not given) the outcome was “inactive”.
For `CCCN1C(=O)/C(=C/c2ccc(C)s2)NC1=S`, the potentiation was 194% (active).
With `Cc1onc(-c2ccccc2Cl)c1C(=O)Nc1ccccc1O` the outcome was “inactive”.
In the case of `Cc1sc2ncnc(SCC(=O)NC(=O)c3cccn3C)c2c1C`, the potentiation is reported as 28.5% (active).
With `COc1ccc(C(=O)NC(=S)N(Cc2ccccc2)Cc2ccccc2)cc1` the potentiation was 168% (active).
In the case of `FC(F)(F)c1cc(N2CCNCC2)c2ccccc2n1`, the outcome is reported as “inactive”.
With `CNc1ccccc1C(=O)OC(C)C(=O)Nc1ccc(Cl)cn1` (stereo not given) the outcome was “inactive”.
With `COC(=O)c1cccc(NC(=O)CSc2nncn2-c2ccccn2)c1` the outcome was “inactive”.
With `Cc1cc(C(=O)N/N=C/c2cccs2)no1` the outcome was “inactive”.
With `COc1cc(/C=N/Nc2snc(SC)c2C#N)ccc1O` the outcome was “inactive”.
In the case of `CCOC(=O)C(=Cc1cc(=O)c(OC)co1)C(=O)OCC`, the outcome is reported as “inactive”.
In the case of `O=C(NC(=S)Nc1ccc(C(F)(F)F)cc1)c1csnn1`, the potentiation is reported as 269% (active).
For `N#CC(c1ccc(Cl)cc1)c1ccc2c(C(F)(F)F)cc(C(F)(F)F)nc2n1` (stereo not given), the potentiation was 145% (active).
For `CNC(=S)Nc1sc2c(c1C(=O)OC)CCC2`, the potentiation was 89.5% (active).
With `CC(NC(=S)NC(=O)c1ccccc1Br)c1ccccc1` (stereo not given) the potentiation was 84% (active).
For `Cc1cccc(-c2n[nH]c(=S)n2/N=C/c2cccs2)c1`, the potentiation was 22.5% (active).
In the case of `COC(=O)C1C(c2ccc(OC)c(OC)c2)NC(c2ccc(OC)c(OC)c2)C(C(=O)OC)S1(=O)=O` (stereo not given), the outcome is reported as “inactive”.
In the case of `CCCSC(=S)c1c(C)[nH]n(-c2ccccc2)c1=O`, the potentiation is reported as 165% (active).
With `O=C(Cn1c(C(F)(F)F)nc2ccccc21)N=Nc1c(O)[nH]c2ccc(Br)cc12` the outcome was “inactive”.
With `CCCn1c(=S)[nH]c2ccc(C(F)(F)F)cc21` the outcome was “inactive”.
With `COc1ccc(CCN(C)C(=O)CSc2nnc(-c3ccco3)o2)cc1OC` the outcome was “inactive”.
For `C=CCN(c1ccccc1)S(=O)(=O)c1cccc(C(=O)Nc2cccc(C)n2)c1`, the potentiation was 224% (active).
With `Cc1ccc(C)c(S(=O)(=O)NCC(=O)N2CCCC2)c1` the outcome was “inactive”.
In the case of `COc1ccccc1C(=O)NNC(=O)C(=O)NC(C)(C)C`, the potentiation is reported as 68% (active).
With `S=c1nc(C2CCCCC2)[nH]c2ccccc12` the potentiation was 22.5% (active).
For `NC(=O)COC(=O)c1ccccc1Nc1ccc(SC(F)F)cc1`, the potentiation was 26% (active).
With `CC1(c2ccccc2)CC(C)(C)N2C(=O)/C(=C3\SC(=S)NC3=O)c3cccc1c32` (stereo not given) the potentiation was 292% (active).
With `N#C/C(=C\c1ccc(-c2ccccc2Cl)o1)C(=O)Nc1nc2ccccc2s1` the outcome was “inactive”.
For `CC(C)CC(=O)NC(=S)Nc1nc(-c2ccccc2)cs1`, the potentiation was 152% (active).
In the case of `O=C(COC(=O)C12CC3CC(CC(C3)C1)C2)NCCCc1ccccc1`, the outcome is reported as “inactive”.
With `C=CCN(CC=C)C(=S)NC(=O)c1ccc(OC)cc1` the potentiation was 43.5% (active).
With `O=C(COc1ncnc2ccc(Br)cc12)Nc1ccc(N2CCOCC2)cc1` the outcome was “inactive”.
With `CCc1ccc(CNC(=O)CCn2nc(C)c3c(C)n(-c4ccccc4)nc3c2=O)cc1` the outcome was “inactive”.
For `CCCCn1c(N)c(C(=S)NC(=O)CC(C)(C)C)c(=O)n(C)c1=O`, the potentiation was 37.5% (active).
